Bioassay records as filed in PubChem.
Compounds with a hit are over-represented: about 3.3% of the library has one in this group of screens.
Jurkat viability = cytotoxicity toward Jurkat T cells, primary screen, cytotoxicity control, cell-based, Jurkat E6.1, 60K MLSMR library | Jurkat E6.1 viability, ATP luminescence, 48 h | inhibition, % at 4 µM | 56,000 compounds, 1.2% hits | AID 463, 2006;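 active means inhibition above the mean inhibition of all tested compounds plus 3 SD, cut at about 28% in these data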
HTR1E antagonist = 5-HT1E receptor antagonists, primary screen, cell-based, HTS; 5-hydroxytryptamine receptor 1E (Homo sapiens), P28566; CHO 5-HT1E Ga15 NFAT-bla reporter, FRET, antagonist; inhibition, % at 6 µM; 65,000 compounds, 0.99% hits;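 active means inhibition above a set limit, the mean inhibition across every tested compound plus 3 SD, cut at about 29% in these data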;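 further: signal is the 460 over 535 nm emission ratio of beta-lactamase substrate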
Target sequence (P28566 whole entry, looked up): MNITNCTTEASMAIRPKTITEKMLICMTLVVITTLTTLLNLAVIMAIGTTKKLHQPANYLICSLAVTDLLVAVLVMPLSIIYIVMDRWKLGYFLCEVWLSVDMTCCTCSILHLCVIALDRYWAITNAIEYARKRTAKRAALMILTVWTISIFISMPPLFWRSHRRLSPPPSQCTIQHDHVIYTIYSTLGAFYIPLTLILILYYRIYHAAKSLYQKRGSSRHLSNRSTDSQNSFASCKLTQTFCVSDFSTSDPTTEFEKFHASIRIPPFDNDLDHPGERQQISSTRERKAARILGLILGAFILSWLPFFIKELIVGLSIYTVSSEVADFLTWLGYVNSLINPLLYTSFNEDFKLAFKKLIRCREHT
HEK293 NFkB inh = inhibitors of PMA/ionomycin-induced NF-kB reporter, primary screen, antigen receptor NF-kB inhibitor project, cell-based, HEK-293 luciferase reporter, luminescence; HEK-293 NF-kB luciferase reporter; AID 465, 2006; inhibition, % at 3 µM; 62,000 compounds, 0.21% hits;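 active means inhibition above the mean of all tested compounds plus 3 SD, cut at about 40% in these data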
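System: NF-kB luciferase reporter HEK-293 cells | Replication: Single test | Control set: DMSO vs reference inhibitor | Evaluation: % inhibition | Schedule: 1 h pretreatment, 16 h stimulation, 37 °C | Probe or stimulus: PMA with ionomycin | Compound dosing: One dose, 3 µM | Detection: Luciferase luminescence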
5-HT1A blocker = human 5-HT1a receptor antagonists, primary screen, cell-based, CHO, Ga15 NFAT-bla reporter; CHO 5-HT1a Ga15 NFAT-bla reporter, antagonist mode; 62,000 compounds, 0.68% hits; inhibition, % at 10 µM; AID 612, 2007; 5-hydroxytryptamine receptor 1A (Homo sapiens), P08908;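 active means inhibition above the mean of all tested compounds plus 3 SD, cut at about 43% in these data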;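 further: receptor stimulated by 5-CT agonist at 100 nM near EC80; beta-lactamase reporter measured by ratiometric fluorescence of a cleavable substrate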
5HT1a ag = human 5-HT1a receptor agonists, primary screen, cell-based, CHO, Ga15 NFAT-bla reporter; 5-hydroxytryptamine receptor 1A (Homo sapiens), P08908; CHO 5-HT1a Ga15 NFAT-bla reporter, FRET ratio; 0% basal, 100% maximal reference agonist; activation, % at 10 µM; 65,000 compounds, 0.56% hits;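 active means activation above the screen-wide mean activation plus 3 SD, cut at about 19% in these data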
HTR1E agonist = 5-HT1E receptor agonists, primary screen, cell-based, HTS | 65,000 compounds, 0.69% hits | activation, % at 6 µM | CHO 5-HT1E Ga15 NFAT-bla reporter, FRET; 0% DMSO wells, 100% control agonist wells;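 active means activation above a set limit, the screen-wide mean activation plus 3 SD, cut at about 8.5% in these data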
Of the large screens only hits and unclear results are named; the others gave an inactive call.

CCn1c(C)nc2cc(C(=O)OCCC(F)(F)F)ccc21	5HT1a ag 26
O=C(NC1CCCCC1)C(c1ccc(F)cc1)N(Cc1ccco1)C(=O)Cn1nnc2ccccc21 (stereo not drawn)	none
CCn1nnc(-c2ccccc2NC(=O)c2cc(OC)c(OC)c(OC)c2)n1	HTR1E antagonist 31
OC(COC1CCCCC1)CN1CCN(c2ccccc2)CC1 (stereo not drawn)	5-HT1A blocker 45
O=C(Nn1cnnc1)c1ccccc1-c1ccccc1	none
CCCSc1nnc(NC(=O)Nc2ccc(F)cc2)s1	HTR1E antagonist 32 (no result: Jurkat viability, HEK293 NFkB inh, 5-HT1A blocker)
Cn1nc(CC(=O)Nc2ccc3c(c2)OCCO3)c2ccccc2c1=O	Jurkat viability 95
CC(=O)Nc1ccc(SCC(=O)c2cc(C)n(Cc3cccs3)c2C)cc1	none
O=c1cc(CN2CCN(c3ccccc3)CC2)c2cc(O)c(-c3ccccc3)cc2o1	none
N#Cc1c(N)nc(SCc2ccccn2)c(C#N)c1-c1cccs1	HTR1E antagonist 30 (no result: Jurkat viability, HEK293 NFkB inh, 5-HT1A blocker)
COc1ccc(-c2cc(C(F)F)nc(-n3nc(C)cc3C)n2)cc1	5HT1a ag 83
CC1CCCC(NC(=O)CCn2c(=O)oc3ccccc32)C1C (stereo not drawn)	none
CC(C)Oc1cc(O)c2c(=O)c(-c3ccc(O)cc3)coc2c1	Jurkat viability 99
O=C(c1ccccc1/S(=N/S(=O)(=O)c1ccccc1)N1CCOCC1)N1CCOCC1 (stereo not drawn)	none
COc1ccc(S(=O)(=O)N2CCCC(C(=O)N3CCOCC3)C2)cc1C (stereo not drawn)	none
CCC(CC)C(=O)Nc1cc(C)c2c(=O)oc3ccccc3c2n1	HTR1E antagonist 31
CC(=O)NC(CCS(C)(=O)=O)C(=O)Nc1cc(Cl)ccc1Cl (stereo not drawn)	5HT1a ag 120
CC(=O)Nc1ccc(S(=O)(=O)N2CCC(NC(=O)c3ccco3)CC2)cc1	none
O=C(O)c1c(-c2ccccc2)c2oc3ccccc3c2[nH]c1=O	none
CC1(C)Cc2c(C#N)c(NCc3ccco3)nc(-c3ccco3)c2CO1	5HT1a ag 54, HTR1E agonist 11 (no result: Jurkat viability, HEK293 NFkB inh, 5-HT1A blocker)
CCCC(c1nnnn1CC1CCCO1)N1CCN(c2cc(Cl)ccc2C)CC1 (stereo not drawn)	none
CCN(CC)C(=O)Sc1cccc2cccnc12	none
CN1CCN(CC(=O)N(C)c2nc(-c3ccccc3)cs2)CC1	none
Cc1nc2c3c(-c4ccccc4)nc(N4CCOCC4)nc3nn2c(C)c1CCC(=O)O	none
CSc1nc2nc3c(c(=O)n2[nH]1)CN(Cc1ccccc1)CC3	Jurkat viability 102
CCOC(=O)c1oc2ccccc2c1NC(=O)c1cccc(OC)c1OC	HTR1E antagonist 34
CC1CN(S(=O)(=O)c2ccc(NC(=O)c3cc(-c4ccccc4O)n[nH]3)cc2)CC(C)O1 (stereo not drawn)	Jurkat viability 54
COc1ccc(CNC(C)C2COc3ccccc3O2)c(OC)c1 (stereo not drawn)	HTR1E agonist 13
Cc1nc(NCc2ccco2)c(C#N)c2c1COC(C)(C)C2	none
COC(=O)C1=C(CN2CCCc3ccccc32)NC(=O)NC1c1ccc(F)cc1 (stereo not drawn)	HEK293 NFkB inh 70
CC1=C(C(=O)OCCOc2ccccc2)C(c2ccc(C)o2)C2=C(CC(C)(C)CC2=O)N1 (stereo not drawn)	none
C#CC1(O)CC(C)NCC1(C)CCC#N (stereo not drawn)	none
O=C(NC1=NCCS1)C1COc2ccccc2O1 (stereo not drawn)	HEK293 NFkB inh 58
CCSCCOC(=O)C1=C(C)NC(=O)NC1c1ccc2c(c1)OCO2 (stereo not drawn)	5HT1a ag 200
CCOC(=O)CSc1cccc2cccnc12	HTR1E antagonist 40
Cn1c(=O)[nH]c(=O)c2[nH]c(N(Cc3ccccc3)Cc3ccccc3)nc21	HTR1E antagonist 29
CCOC(=O)C1=C(C)NC(=O)NC1c1ccc2c(c1)OCO2 (stereo not drawn)	none (no result: Jurkat viability, HEK293 NFkB inh, 5-HT1A blocker)
COc1ccc2[nH]c3c(N4CCN(Cc5ccc6c(c5)OCO6)CC4)ncnc3c2c1	HTR1E antagonist 29 (no result: Jurkat viability, HEK293 NFkB inh, 5-HT1A blocker)
NS(=O)(=O)c1ccc(CCNc2ncnc3sccc23)cc1	Jurkat viability 85
CCOc1ccccc1C(=O)Nc1nnc(C(C)C)s1	HTR1E antagonist 33
COc1ccc2c(c1)c1ncnc(N3CCN(Cc4ccc5c(c4)OCO5)CC3)c1n2C	none
CC(C)c1nc2sc3c(NCc4ccco4)ncnc3c2c2c1COC(C)(C)C2	HTR1E antagonist 56 (no result: Jurkat viability)
Cc1ccc(C(=O)C2CCN(CC(=O)Nc3ccc4c(c3)OCCO4)CC2)cc1	none
Cn1c(C(=O)N2CCCC(C(=O)NCc3ccc4c(c3)OCO4)C2)cc2sccc21 (stereo not drawn)	none
Cn1c(C(=O)NCc2cccs2)cc2oc3ccccc3c21	Jurkat viability 29
O=C(Cc1n[nH]c(=O)c2ccccc12)OCC(=O)c1ccc2c(c1)OCCO2	Jurkat viability 91
CN1CCCc2cc3c(C(F)(F)F)cc(=O)oc3nc21	HTR1E antagonist 41
O=C(CSc1nc2c(c(=O)n1-c1ccc(Cl)cc1)SCC2)Nc1ccc2c(c1)OCCO2	none
CN1CCN(/C(=N\O)c2nonc2N)CC1	HTR1E agonist 55
CC1CCCN(C(C(=O)Nc2ccc3c(c2)OCO3)c2ccccc2)C1 (stereo not drawn)	5-HT1A blocker 49
Cc1cc(C)cc(NC(=O)CSc2nnc(-c3ccccc3Br)o2)c1	none
O=C(COC(=O)c1ccccc1F)c1ccc(-n2nncc2-c2ccco2)cc1	none
Cn1c(=O)c2cc(S(=O)(=O)NCCC(=O)NCCC3=CCCCC3)ccc2n(C)c1=O	none
CCCCNC(=O)c1c(N)n(/N=C/c2ccccn2)c2nc3ccccc3nc12	none (no result: Jurkat viability)
C/C(N)=C(/C#N)C(=O)CN1CCCCC1	none
CC1(C)CC(=O)C2=C(C1)NC(SCC(=O)Nc1ccccc1)=C(C#N)C2c1ccco1 (stereo not drawn)	HTR1E antagonist 33
CCOc1ccc(OCc2cccc(C(=O)N3CCOCC3)c2)cc1	HEK293 NFkB inh 50
COc1cc(C2C(C#N)=C(N)Oc3cc(N(C)C)ccc32)cc2c1OCO2 (stereo not drawn)	HTR1E antagonist 43, HEK293 NFkB inh 63
